Entries after “also recorded” stand apart in the source; their conditions may differ. Read-outs that look alike come from different tables or passages of the source.
Columns and labels:
[1] = cited from earlier work
plasma DPP‐4 activity [2] = molecular target: T1, plasma DPP‐4 activity (Homo sapiens, UniProt P27487); type: in vivo, healthy Japanese men; conditions: pharmacokinetic/pharmacodynamic Emax model
Summary of the method: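 For each participant, percent inhibition of plasma DPP-4 activity (chromogenic glycyl-prolyl-paranitroanilide substrate, 390 nm) was paired with plasma drug concentration after single oral doses. A population three-parameter Emax model (Emax, EC50, Hill slope) was fitted, and the 80% effective concentration was derived from it.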

[3] = type: in vivo, healthy Japanese men; conditions: for Accumulation ratio (day 15/day 1) AUC0–168h / Accumulation ratio (day 15/day 1) Cmax / Accumulation ratio (day 15/day 1) Ctrough: geometric mean ratio (90% CI)
Summary of the method: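 Blood went into dipotassium-EDTA tubes, was spun 10 min at 1000–1300 g, and plasma was frozen at −20°C. Assay was online-extraction turbulent-flow LC, LLOQ 1.0 ng/mL. Accumulation was the day 15/day 1 geometric mean ratio, computed on the log scale with CIs. For the food comparison, 10 mg single doses were given after a ≥10-h fast or after a 411-kcal Japanese breakfast finished 10 min predose.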

[4] = system: active glucagon‐like peptide‐1; conditions: healthy males; earlier study; cited from earlier work
[5] = no reference given; cited from earlier work
OAT3 = conditions: no reference given; cited from earlier work
plasma DPP‐4 activity [6] = molecular target: T1, plasma DPP‐4 activity; assay: Percent inhibition of plasma DPP-4 activity from baseline; type: in vivo, healthy Japanese men; conditions: for DPP-4 percent inhibition from baseline, LS mean (95% CI) / DPP-4 percent inhibition, difference from placebo, difference in LS means (90% CI): 168 h post-dose
Summary of the method: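 Healthy men received 1–50 mg orally once weekly for 3 weeks. Blood was drawn predose and at set times on days 1 and 15; 4-h and 24-h samples preceded meals. EDTA plasma was incubated with glycyl-prolyl-paranitroanilide, and the absorbance rise at 390 nm was read from 4 to 14 min (LOQ 0.6 mOD/min). Inhibition was taken versus pretreatment and analysed by a log-scale mixed model (treatment, day, interaction; participant random).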

[7] = concentration range for 50 mg q.w. dosing; ref unpubl. data; cited from earlier work
Urine pharmacokinetics = type: in vivo, healthy Japanese men; conditions: male, human, 50 mg
Summary of the method: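 After the 50 mg once-weekly dose on day 15, urine was collected predose (day 1) and at intervals up to 168 h. Tween 20 was added to 0.2% final and samples were stored at −20°C. The assay was LC online extraction, LLOQ 40 ng/mL. Amount excreted was the sum of concentration × volume per interval, fraction excreted was amount/dose, and renal clearance was amount/AUC0–168h.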

OAT1 = conditions: no reference given; cited from earlier work
[8] = Safety and tolerability assessments; type: in vivo, healthy Japanese men
Summary of the method: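 Part 1 used single doses of 5–100 mg and part 2 used 1–50 mg once weekly for 3 weeks, each with placebo. Adverse events were recorded throughout and rated for intensity, duration, severity, outcome and drug relationship. Vital signs, physical and neurological exams, 12-lead ECGs, laboratory tests and glucometer readings were taken predose, post-dose and post-study. Events were tabulated by dose, with change-from-baseline summaries.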

OCT2 = conditions: no reference given; cited from earlier work
[9] = multiple dose 1 mg q.w., day 15
[10] = multiple dose 10 mg q.w., day 15
[11] = multiple dose 25 mg q.w., day 15
[12] = multiple dose 50 mg q.w., day 15
[13] = single 5–100 mg and multiple 1–50 mg q.w. doses
[14] = single 5–100 mg and multiple 1–50 mg q.w. doses, listed as Omarigliptin

T1 sequence (P27487 39-766): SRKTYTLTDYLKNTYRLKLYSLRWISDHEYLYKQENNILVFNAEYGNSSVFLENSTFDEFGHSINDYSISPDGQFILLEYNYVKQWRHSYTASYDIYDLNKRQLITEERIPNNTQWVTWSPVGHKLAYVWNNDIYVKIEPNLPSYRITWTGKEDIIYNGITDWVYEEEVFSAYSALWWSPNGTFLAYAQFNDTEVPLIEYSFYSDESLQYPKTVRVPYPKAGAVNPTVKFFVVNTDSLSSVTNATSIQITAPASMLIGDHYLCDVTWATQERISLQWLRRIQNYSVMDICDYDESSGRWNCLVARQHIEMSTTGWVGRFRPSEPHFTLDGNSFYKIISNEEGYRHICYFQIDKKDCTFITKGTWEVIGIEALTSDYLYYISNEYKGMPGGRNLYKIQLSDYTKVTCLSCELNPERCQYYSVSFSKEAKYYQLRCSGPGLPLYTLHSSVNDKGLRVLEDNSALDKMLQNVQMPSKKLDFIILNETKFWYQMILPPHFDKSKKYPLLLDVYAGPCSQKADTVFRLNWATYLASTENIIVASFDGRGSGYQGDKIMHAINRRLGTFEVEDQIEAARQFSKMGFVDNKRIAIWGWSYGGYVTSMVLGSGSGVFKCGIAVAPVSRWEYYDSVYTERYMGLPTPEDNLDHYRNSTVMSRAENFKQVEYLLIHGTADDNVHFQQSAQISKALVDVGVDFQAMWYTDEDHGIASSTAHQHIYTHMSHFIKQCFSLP

In the case of `Cn1c(=O)cc(N2CCC[C@@H](N)C2)n(Cc2ccccc2C#N)c1=O` [alogliptin], the “renal clearance compared with typical glomerular filtration rates” value [1] is listed as “higher renal clearance than typical glomerular filtration rates”.
With `CS(=O)(=O)n1cc2c(n1)CN([C@H]1CO[C@H](c3cc(F)ccc3F)[C@@H](N)C1)C2` [omarigliptin] the Emax value (plasma DPP‐4 activity [2]) was 96.5 % inhibition, the “estimated 80% effective concentration” value (plasma DPP‐4 activity [2]) was 11.4 nmol and the “Accumulation ratio (day 15/day 1) AUC0–168h” value ([3]; 1 mg q.w. for 3 weeks) was 1.35 (1.27–1.44). For the same molecule, the “Accumulation ratio (day 15/day 1) Cmax” value ([3]; 1 mg q.w. for 3 weeks) was 1.36 (1.13–1.63), the “Accumulation ratio (day 15/day 1) Ctrough” value ([3]; 1 mg q.w. for 3 weeks) was 1.24 (1.06–1.44) and the “Accumulation ratio (day 15/day 1) AUC0–168h” value ([3]; 10 mg q.w. for 3 weeks) was 1.09 (1.04–1.15). For the same molecule, the “Accumulation ratio (day 15/day 1) Cmax” value ([3]; 10 mg q.w. for 3 weeks) was 1.18 (1.00–1.38), the “Accumulation ratio (day 15/day 1) Ctrough” value ([3]; 10 mg q.w. for 3 weeks) was 0.97 (0.86–1.10) and the “effect of food on pharmacokinetics” value ([3]; 10 mg single dose with Japanese standard breakfast) was “did not meaningfully alter the pharmacokinetics”. The “Accumulation ratio (day 15/day 1) AUC0–168h” value ([3]; 25 mg q.w. for 3 weeks) was 1.05 (1.00–1.11), the “Accumulation ratio (day 15/day 1) Cmax” value ([3]; 25 mg q.w. for 3 weeks) was 0.87 (0.75–1.02) and the “Accumulation ratio (day 15/day 1) Ctrough” value ([3]; 25 mg q.w. for 3 weeks) was 1.11 (0.98–1.26). The “Accumulation ratio (day 15/day 1) AUC0–168h” value ([3]; 50 mg q.w. for 3 weeks) was 1.03 (0.97–1.09), the “Accumulation ratio (day 15/day 1) Cmax” value ([3]; 50 mg q.w. for 3 weeks) was 1.21 (1.02–1.43) and the “Accumulation ratio (day 15/day 1) Ctrough” value ([3]; 50 mg q.w. for 3 weeks) was 1.03 (0.90–1.18). The “accumulation ratio (day 15/day 1) AUC0–168h, range” value ([3]; 1–50 mg q.w. for 3 weeks) was 1.03–1.35, the “accumulation ratio (day 15/day 1) Cmax, range” value ([3]; 1–50 mg q.w. for 3 weeks) was 0.87–1.36 and the “accumulation ratio (day 15/day 1) trough plasma concentration, range” value ([3]; 1–50 mg q.w. for 3 weeks) was 0.97–1.24. For the same molecule, the half-life ([3]; male, human, plasma, po, 10 mg, t½, single dose 10 mg, fed, geometric mean (%CV)) was 89.5 h, the “dose proportionality of AUC0–168h and trough plasma concentration” value ([3]; multiple dose 1–50 mg q.w.) was “less than dose‐proportional” and the “dose proportionality of Cmax” value ([3]; multiple dose 1–50 mg q.w.) was “dose‐proportional”. For the same molecule, the “time at which steady state was reached” value ([3]; multiple q.w. dosing, all doses tested) was “after the first dose”, the “AUC0–168h geometric mean ratio (fed/fasted)” value ([3]; single dose 10 mg, GMR, 90% CI) was 0.97 (0.90–1.03) and the “AUC0–∞ geometric mean ratio (fed/fasted)” value ([3]; single dose 10 mg, GMR, 90% CI) was 1.03 (0.96–1.11). For the same molecule, the “C168h geometric mean ratio (fed/fasted)” value ([3]; single dose 10 mg, GMR, 90% CI) was 1.13 (0.93–1.37), the “Cmax geometric mean ratio (fed/fasted)” value ([3]; single dose 10 mg, GMR, 90% CI) was 0.75 (0.65–0.86) and the “dose proportionality of AUC0–∞, AUC0–168h and Cmax” value ([3]; single dose 5–100 mg) was “approximately dose‐proportional”. For the same molecule, the “dose proportionality of C168h” value ([3]; single dose 5–100 mg) was “less than dose‐proportional”, the “enhancement of post‐meal active glucagon‐like peptide‐1” value [4] was “approximately twofold” and the permeability [5] was “high permeability”. The “substrate of drug transporter OAT3” value (OAT3) was “not a substrate”, the “percent inhibition of DPP‐4 activity from baseline at 168 h, range” value (plasma DPP‐4 activity [6]; 1–50 mg q.w., after 3 weeks dosing) was 51.3–90.2% and the “DPP-4 percent inhibition from baseline, LS mean (95% CI)” value (from here on “DPP-4 percent inhibition … (95% CI)”) (plasma DPP‐4 activity [6]; [9]) was 51.33 (29.67–66.32) %. For the same molecule, the “DPP-4 percent inhibition, difference from placebo, difference in LS means (90% CI)” value (“DPP-4 percent inhibition, difference … (90% CI)” below) (plasma DPP‐4 activity [6]; [9]) was 42.48 (31.06–54.19) %, the “DPP-4 percent inhibition … (95% CI)” value (plasma DPP‐4 activity [6]; [10]) was 83.26 (77.03–87.80) % and the “DPP-4 percent inhibition, difference … (90% CI)” value (plasma DPP‐4 activity [6]; [10]) was 74.41 (65.73–83.59) %. The “DPP-4 percent inhibition … (95% CI)” value (plasma DPP‐4 activity [6]; [11]) was 87.52 (83.55–90.53) %, the “DPP-4 percent inhibition, difference … (90% CI)” value (plasma DPP‐4 activity [6]; [11]) was 78.67 (70.36–87.51) % and the “DPP-4 percent inhibition … (95% CI)” value (plasma DPP‐4 activity [6]; [12]) was 90.23 (86.59–92.88) %. For the same molecule, the “DPP-4 percent inhibition, difference … (90% CI)” value (plasma DPP‐4 activity [6]; [12]) was 81.37 (73.30–90.00) %, the “DPP-4 percent inhibition … (95% CI)” value (plasma DPP‐4 activity [6]; single dose 5 mg) was 79.20 (76.17–81.85) % and the “DPP-4 percent inhibition, difference … (90% CI)” value (plasma DPP‐4 activity [6]; single dose 5 mg) was 87.89 (80.96–95.09) %. The “DPP-4 percent inhibition … (95% CI)” value (plasma DPP‐4 activity [6]; single dose 10 mg (fasted)) was 77.39 (74.14–80.24) %, the “DPP-4 percent inhibition, difference … (90% CI)” value (plasma DPP‐4 activity [6]; single dose 10 mg (fasted)) was 86.09 (79.05–93.38) % and the “DPP-4 percent inhibition … (95% CI)” value (plasma DPP‐4 activity [6]; single dose 10 mg (fed)) was 73.90 (70.14–77.18) %. For the same molecule, the “DPP-4 percent inhibition, difference … (90% CI)” value (plasma DPP‐4 activity [6]; single dose 10 mg (fed)) was 82.59 (75.36–90.06) %, the “DPP-4 percent inhibition … (95% CI)” value (plasma DPP‐4 activity [6]; single dose 25 mg) was 85.97 (83.66–87.95) % and the “DPP-4 percent inhibition, difference … (90% CI)” value (plasma DPP‐4 activity [6]; single dose 25 mg) was 94.66 (88.11–101.49) %. For the same molecule, the “DPP-4 percent inhibition … (95% CI)” value (plasma DPP‐4 activity [6]; single dose 50 mg) was 86.76 (84.59–88.63) %, the “DPP-4 percent inhibition, difference … (90% CI)” value (plasma DPP‐4 activity [6]; single dose 50 mg) was 95.45 (88.95–102.25) % and the “DPP-4 percent inhibition … (95% CI)” value (plasma DPP‐4 activity [6]; single dose 100 mg) was 94.01 (93.03–94.85) %. For the same molecule, the “DPP-4 percent inhibition, difference … (90% CI)” value (plasma DPP‐4 activity [6]; single dose 100 mg) was 102.70 (96.60–109.11) %, the “inhibition from baseline of DPP‐4 activity maintained for 168 h” value (plasma DPP‐4 activity [6]; single and multiple q.w. administration at a dose of 25 mg or higher) was “Greater than 80%” and the “free fraction of omarigliptin in humans” value [7] was 56–76%. For the same molecule, the CL renal (Urine pharmacokinetics; urine and plasma, oral) was 50 to 68 mL/min, the CL renal (Urine pharmacokinetics; urine, po) was 38.3 mL/min and the “substrate of drug transporter OAT1” value (OAT1) was “not a substrate”. For the same molecule, the “drug‐related clinical adverse events after omarigliptin” value ([8]; part 1, single dosing) was “five”, the “drug‐related adverse events” value ([8]; part 2, multiple dosing) was “Eight” and the “total clinical adverse events” value ([8]; part 2, multiple dosing, nine participants) was 13. For the same molecule, the “adverse events of hypoglycemia” value [8, 13] was “no adverse events of hypoglycemia”, the “serious clinical or laboratory adverse events” value [8, 13] was “no serious clinical or laboratory adverse events; also recorded: No deaths, serious adverse events or laboratory adverse events were reported” and the tolerability [8, 13] was “well tolerated”. For the same molecule, the “adverse events of hypoglycemia” value [8, 14] was “no hypoglycemia being reported”, the tolerability [8, 14] was “generally well tolerated” and the “changes from baseline in laboratory, vital signs, glucose monitoring or ECG parameters” value ([8]; whole study) was “no clinically significant, consistent treatment‐related or dose‐related changes from baseline”. The “discontinuation because of an adverse event” value ([8]; whole study) was “no participants were discontinued”, the “intensity of adverse events” value ([8]; whole study, all resolved by the end of the study) was “mild or moderate intensity” and the “substrate of drug transporter OCT2” value (OCT2) was “not a substrate”.
In the case of `N[C@@H](CC(=O)N1CCn2c(nnc2C(F)(F)F)C1)Cc1cc(F)c(F)cc1F` [sitagliptin], the “renal clearance compared with typical glomerular filtration rates” value [1] is listed as “higher renal clearance than typical glomerular filtration rates”.
For `Cn1c(=O)cc(N2CCC[C@@H](N)C2)n(Cc2cc(F)ccc2C#N)c1=O` [trelagliptin], the “renal clearance compared with typical glomerular filtration rates” value [1] is given as “higher renal clearance than typical glomerular filtration rates”.

From PMC5217871 (Journal of Diabetes Investigation, 2016)
